# Columns and labels:
# Bos taurus = species: Bos taurus; assay: Inhibition of bovine pancreas alpha-chymotrypsin using N-benzoyl-l-tyrosine ethyl ester as substrate by spectrophotometry relative to control
# Method in brief: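 Enzyme (fresh 5 units/mL stock in ice-cold 1 mM HCl) added to start; initial rates read continuously at 256 nm, no-enzyme background subtracted. Rate with compound divided by control rate; at least two determinations with independently prepared inhibitor solutions, averaged.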
# Cholinesterase = Cholinesterase (Equus caballus, UniProt P81908); assay: Inhibition of horse serum BChE using butyrylthiocholine as substrate by spectrophotometry
# Method in brief: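 Initial rates monitored continuously at 412 nm (ε 14,150 M-1 cm-1), background from no-enzyme reaction. KI from dependence of observed rate constant on inhibitor concentration (typically twelve); at least three determinations averaged.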
# [1] = target: Cholinesterase (Equus caballus) (UniProt P81908); assay: Reversible inhibition of horse serum BChE at Ki using 25 mM of butyrylthiocholine as substrate preincubated for 1 min followed by substrate addition by spectrophotometry relative to control
# [2] = target: Cholinesterase (Equus caballus) (UniProt P81908); assay: Inhibition of horse serum BChE at 500 uM using butyrylthiocholine as substrate by spectrophotometry relative to control
# Method in brief: (§1)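 Ellman method at 25 °C: 100 mM sodium phosphate pH 7.5, 1 mM MgCl2, 0.2 mM DTNB, BSA, 100 µM butyrylthiocholine, 2% methanol. Inhibitor 500 µM final; reaction started with equine serum BChE (10 nM final); initial rates at 412 nm. Rate divided by 2% methanol no-inhibitor control; at least three determinations with independently prepared inhibitor solutions, averaged.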
# [3] = target: Acetylcholinesterase (Electrophorus electricus) (UniProt O42275); assay: Inhibition of electric eel AChE at 500 uM using acetylthiocholine as substrate by spectrophotometry relative to control
# Method in brief: as §1, with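 “acetylthiocholine,” for “butyrylthiocholine,”, “AChE” for “equine serum BChE”, “rates monitored” for “rates”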
# Chain of Cholinesterase (P81908 whole entry): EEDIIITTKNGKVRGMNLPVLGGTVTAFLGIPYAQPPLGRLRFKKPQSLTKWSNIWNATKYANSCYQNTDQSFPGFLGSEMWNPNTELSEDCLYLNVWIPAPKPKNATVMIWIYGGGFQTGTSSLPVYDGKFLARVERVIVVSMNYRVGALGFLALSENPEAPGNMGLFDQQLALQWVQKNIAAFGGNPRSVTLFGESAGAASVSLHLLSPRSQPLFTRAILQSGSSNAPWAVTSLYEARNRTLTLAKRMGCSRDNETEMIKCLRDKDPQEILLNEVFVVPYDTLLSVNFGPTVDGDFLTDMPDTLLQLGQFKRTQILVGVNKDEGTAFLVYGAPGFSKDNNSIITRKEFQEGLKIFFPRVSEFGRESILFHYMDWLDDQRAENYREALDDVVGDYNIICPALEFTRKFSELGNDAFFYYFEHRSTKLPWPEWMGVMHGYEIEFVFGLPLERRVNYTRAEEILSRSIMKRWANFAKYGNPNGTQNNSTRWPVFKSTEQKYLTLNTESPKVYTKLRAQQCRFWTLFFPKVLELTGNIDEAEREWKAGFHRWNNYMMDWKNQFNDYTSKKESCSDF
# Chain of Cholinesterase (Equus caballus) (P81908 whole entry): as above
# Chain of Acetylcholinesterase (Electrophorus electricus) (O42275 24-633 limits assumed): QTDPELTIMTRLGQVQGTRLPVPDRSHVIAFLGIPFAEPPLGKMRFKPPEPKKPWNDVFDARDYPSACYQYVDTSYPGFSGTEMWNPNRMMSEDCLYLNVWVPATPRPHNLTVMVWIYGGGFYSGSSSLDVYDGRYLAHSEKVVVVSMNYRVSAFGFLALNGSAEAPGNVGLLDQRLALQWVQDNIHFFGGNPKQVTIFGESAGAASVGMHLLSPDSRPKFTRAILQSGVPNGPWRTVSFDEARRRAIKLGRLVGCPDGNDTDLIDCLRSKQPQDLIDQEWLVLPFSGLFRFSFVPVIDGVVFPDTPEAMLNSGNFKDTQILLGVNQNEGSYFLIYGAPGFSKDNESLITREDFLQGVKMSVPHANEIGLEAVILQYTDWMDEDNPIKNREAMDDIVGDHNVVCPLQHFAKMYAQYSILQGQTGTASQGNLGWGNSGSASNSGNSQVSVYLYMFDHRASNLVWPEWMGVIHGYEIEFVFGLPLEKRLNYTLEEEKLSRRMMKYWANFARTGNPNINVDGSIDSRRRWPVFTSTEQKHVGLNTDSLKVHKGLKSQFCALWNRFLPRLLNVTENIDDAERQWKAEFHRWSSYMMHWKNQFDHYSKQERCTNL
Compound,fold change (FC) (Bos taurus),Ki (Cholinesterase),fold change (FC) [1],fold change (FC) [2],fold change (FC) [3]
CCCCOP(=O)(OCCCC)OCc1ccc(C)cc1,0.92,14 µM,0.92,0.04,0.87
CCCCOP(=O)(OCCCC)Oc1ccccc1,,45 to 80 µM,,,
CCCCOP(=O)(OCCCC)Oc1ccc(C)c(C)c1,0.94,9 µM,0.93,0.04,1.04
CCCCOP(=O)(OCCCC)Oc1ccc(C)cc1,0.96,8 µM,0.94,0.02,0.89
CCOP(=O)(OCC)Oc1ccccc1 [PHOSPHORIC ACID DIETHYL ESTER PHENYL ESTER],,1590 µM,,,
CCCCOP(=O)(OCCCC)OCc1ccccc1C,0.94,72 µM,0.95,0.04,0.98
CCCCOP(=O)(OCCCC)Oc1cc(C)c(C)c(C)c1,0.84,11 µM,0.88,0.09,1.09
CCCOP(=O)(OCCC)Oc1ccccc1,,45 to 80 µM,,,
CCOP(=O)(OCC)Oc1cc(C)cc(C)c1,,583 µM,,,
CCOP(=O)(OCC)Oc1ccc2ccccc2c1,,147 µM,,,
CCCCOP(=O)(OCCCC)Oc1ccc2ccccc2c1,0.76,1.9 µM,0.8,0.01,1.05
CCCCOP(=O)(OCCCC)OCc1cccc(C)c1,0.94,24 µM,0.95,0.12,0.86
CCCCOP(=O)(OCCCC)Oc1ccccc1C,0.92,50 µM,0.91,0.27,0.99
CCCCOP(=O)(OCCCC)Oc1cc(C)cc(C)c1,0.95,1 µM,0.83,0.01,1
CCCCOP(=O)(OCCCC)Oc1cccc2ccccc12,0.93,22 µM,0.71,0.21,1.07
CCCCOP(=O)(OCCCC)OCc1ccccc1,0.97,2 µM,0.92,0.01,1
CCCCCOP(=O)(OCCCCC)Oc1ccccc1,,6 µM,,,
CCCCOP(=O)(OCCCC)OCCc1ccccc1,0.89,53 µM,0.97,0.11,1.02
CCCCOP(=O)(OCCCC)Oc1cccc(C)c1,0.89,16 µM,0.94,0.15,0.99
